Activity calls are given as the source filed them. No cut-off for these calls is given here.
Legend:
HASMC [1] = test: Induction of cell proliferation in HASMC at 0.1 to 5 uM after 96 hrs by MTT assay; assay type: cell-based; details: human
HASMC [2] = test: Induction of nitric oxide release in HASMC at 5 to 20 uM after 60 mins by DAF-FM DA assay; assay type: functional, cell-based; details: Homo sapiens
HASMC [3] = test: Antiproliferative activity against HASMC at <= 20 uM after 96 hrs by MTT assay; assay type: functional, cell-based; details: Homo sapiens
Procedure, shortened: (§1)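 Serum-starved HASMCs (3000–3500 cells/well) received compound in complete SMC medium (2% FBS) with 1% DMSO at 0.1, 1, 5, 10 or 20 µM for 48 h. Fresh medium was then added and cells grew a further 48 h (96 h total). MTT 4–6 h at 37 °C, solubilized, A570 as % of medium-only control; 1% DMSO vehicle; triplicate; t-test versus vehicle.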

[4] = Induction of nitric oxide release in phosphate buffered saline up to 20 days by Griess reagent test; assay type: physicochemical; parameters: concentration or dose not given beside the values; details: buffer, 480 h
Procedure, shortened: (§2)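 Nitrosated compound was stirred in 1X PBS at 0.0125 M (0.0250 M NO) at room temperature. Aliquots were taken hourly to 12 h, every 4 h to 24 h, every 8 h to 48 h, then every 24 h. Aliquots were centrifuged and triplicate supernatants mixed with Griess reagent for 5 min. Absorbance at 550 nm was plotted against time.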

HASMC [5] = test: Antiproliferative activity against HASMC using calcein AM and ethidium homodimer-1 at <= 20 uM by LIVE/DEAD assay; assay type: functional, cell-based; details: Homo sapiens
Procedure, shortened: (§3)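 HASMCs in black plates were exposed for 96 h to compound at 0.1–20 µM in medium with 1% DMSO. Floating dead cells were pelleted, washed in PBS and returned to their wells. Cells were stained with Eth-1 (0.5 µM) and calcein AM (0.25 µM) for 45 min at room temperature, then read at ex/em 495/530 and 528/645 nm. Triplicate; t-test versus vehicle.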

[6] = Half life of the compound; assay type: physicochemical; procedure, shortened: as §2
[7] = Nitrosation of the compound in glacial acetic acid/tetrahydrofuran after 24 to 48 hrs by IR spectroscopy analysis; assay type: physicochemical
[8] = Toxicity in HASMC assessed as cell viability at 20 uM after 96 hrs by MTT assay relative to control; assay type: cell-based; details: human, HASMC cells; read-out: Activity; procedure, shortened: as §1
[9] = Toxicity in HASMC assessed as cell viability at 0.1 uM after 96 hrs by MTT assay relative to control; assay type: cell-based; details: human, HASMC cells; read-out: Activity; procedure, shortened: as §1
[10] = Toxicity in HASMC assessed as cell viability at 5 uM after 96 hrs by MTT assay relative to control; assay type: cell-based; details: human, HASMC cells; read-out: Activity; procedure, shortened: as §1
HASMC [11] = test: Toxicity in HASMC assessed as cell viability using calcein AM and ethidium homodimer-1 by LIVE/DEAD assay; assay type: cell-based; details: human; procedure, shortened: as §3
[12] = Toxicity in HASMC assessed as cell viability at 1 uM after 96 hrs by MTT assay relative to control; assay type: cell-based; details: human, HASMC cells; read-out: Activity; procedure, shortened: as §1
[13] = Toxicity in HASMC assessed as cell viability at 10 uM after 96 hrs by MTT assay relative to control; assay type: cell-based; details: human, HASMC cells; read-out: Activity; procedure, shortened: as §1
[14] = Induction of nitric oxide release in phosphate buffered saline up to 20 days by Griess reagent test in presence of glutathione; assay type: physicochemical; details: buffer, 480 h
Procedure, shortened: (§4)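 The same protocol was used in 1X PBS containing 5 mM reduced glutathione: donor at 0.0125 M, room temperature, timed aliquots over about 20 days. Supernatants were mixed with Griess reagent and absorbance read at 550 nm; no new calibration was needed.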

[15] = Half life of the compound in presence of glutathione; assay type: physicochemical; details: gsh; procedure, shortened: as §4
[16] = Nitrosation of the compound in glacial acetic acid/tetrahydrofuran after 24 to 48 hrs by IR spectroscopy analysis in presence of glutathione; assay type: physicochemical
HASMC [17] = test: Induction of nitric oxide release in HASMC at 0.001 to 5 mM after 60 mins by DAF-FM DA assay; details: Homo sapiens
HASMC [18] = test: Antiproliferative activity against HASMC at 1 mM after 96 hrs by MTT assay; assay type: functional; details: Homo sapiens
Procedure, shortened: (§5)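 HASMCs at passage six or later were seeded at 3000–3500 cells/well, attached 16–24 h at 37 °C, then serum-starved 24–48 h. iNOS was induced with LPS (50 µg/mL) plus IFN-γ (50 ng/mL) for 6 h at 37 °C. ABH was then given in SMC medium at 1, 10, 100 µM, 1.0 and 5.0 mM over two 48 h feeds. MTT absorbance was read at 570 nm; duplicate determinations.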

HASMC [19] = test: Antiproliferative activity against HASMC at 5 mM after 96 hrs by MTT assay; assay type: functional; details: Homo sapiens; procedure, shortened: as §5
[20] = Nitrosation of the compound in glacial acetic acid/tetrahydrofuran after 5 to 8 hrs by IR spectroscopy analysis; assay type: physicochemical
HASMC [21] = test: Antiproliferative activity against HASMC at 20 uM after 96 hrs by MTT assay; assay type: functional, Homo sapiens; procedure, shortened: as §1
HASMC [22] = test: Antiproliferative activity against HASMC using calcein AM and ethidium homodimer-1 at 20 uM by LIVE/DEAD assay in presence of S-2-amino-6-boronic acid; assay type: functional, cell-based; details: Homo sapiens
Procedure, shortened: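 HASMCs in black plates were induced with LPS/IFN-γ for 6 h, then given 20 µM donor plus 5 mM ABH for two 48 h periods. Detached cells were pelleted, washed and returned to their wells. Staining used ethidium homodimer-1 (0.5 µM) and calcein AM (0.25 µM) for 45 min at room temperature. Live cells were read at 495/530 nm and dead cells at 528/645 nm.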

HASMC [23] = test: Induction of nitric oxide release in HASMC at 20 uM after 60 mins by DAF-FM DA assay in presence of S-2-amino-6-boronic acid; assay type: functional, cell-based; details: Homo sapiens
Procedure, shortened: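 After LPS/IFN-γ induction (6 h), HASMCs were treated with 20 µM donor plus 5 mM ABH over 96 h. Cells were then loaded with DAF-FM DA (10 µM) for 60 min at room temperature in the dark, washed three times, left to de-esterify, and read at ex/em 495/515 nm.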

HASMC [24] = test: Antiproliferative activity against HASMC at 20 uM after 96 hrs by MTT assay in presence of S-2-amino-6-boronic acid; assay type: functional, cell-based; details: Homo sapiens
Procedure, shortened: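 HASMCs were induced with LPS (50 µg/mL) and IFN-γ (50 ng/mL) for 6 h at 37 °C. Cytokines were removed and cells were treated with 5 mM ABH plus donor (20 µM) in SMC medium for 48 h at 37 °C. A second dose was added, followed by a further 48 h. Readout was MTT absorbance at 570 nm.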

[25] = Nitrosation of the compound in glacial acetic acid/tetrahydrofuran after 5 to 8 hrs by IR spectroscopy analysis in presence of glutathione; assay type: physicochemical

| Activity [4] | half-life [6] | Compound | Activity (HASMC [2]) | Activity (HASMC [3]) | Activity (HASMC [5]) | viability at 96 h, 20 µM [8] | viability at 96 h, 0.1 µM [9] | viability at 96 h, 5 µM [10] | Activity (HASMC [11]) | viability at 96 h, 1 µM [12] | viability at 96 h, 10 µM [13] | other results |
| --- | --- | --- | --- | --- | --- | --- | --- | --- | --- | --- | --- | --- |
| 2.02% | 126 h | CCCCCCCN(N=O)c1cccc(N(CCCCCCC)N=O)c1[N+](=O)[O-] | inactive | Active | Active |  |  |  |  |  |  | Activity (HASMC [1]): Toxic; Activity [7]: 100% |
|  |  | CCCCCCCCCNc1cccc(NCCCCCCCCC)c1[N+](=O)[O-] |  |  |  | 68% | 82% | 75% | Toxic | 78% | 73% |  |
|  |  | CCCCCCCCCNc1ccc([N+](=O)[O-])c(NCCCCCCCCC)c1 |  |  |  | 86% | 87% | 86% | Non-toxic | 86.3% | 84.5% |  |
| 2.6% | 62 h | CCCCCCCCCCN(N=O)c1cccc(N(CCCCCCCCCC)N=O)c1[N+](=O)[O-] | Active |  |  |  |  |  |  |  |  | Activity [14]: 1.9%; half-life [15]: 108 h; Activity [16]: 100%; Activity [7]: 100% |
|  |  | N[C@@H](CCCCB(O)O)C(=O)O |  |  |  |  |  |  |  |  |  | Activity (HASMC [17]): Active; inhibition at 1000 µM (HASMC [18]): 35%; inhibition at 5000 µM (HASMC [19]): 48% |
| 3% | 60 h | CCCCCCCCCCN(N=O)c1ccc([N+](=O)[O-])c(N(CCCCCCCCCC)N=O)c1 | Active | Active | Active |  |  |  |  |  |  | Activity [20]: 100% |
| 1.85% | 140 h | CCCCCCN(N=O)c1cccc(N(CCCCCC)N=O)c1[N+](=O)[O-] | Active | Active | Active |  |  |  |  |  |  | Activity (HASMC [21]): 18%; inhibition (HASMC [22]): Active; Activity (HASMC [23]): Active; Activity [7]: 100%; inhibition (HASMC [24]): Active |
| 2.48% | 87 h | CCCCCCCN(N=O)c1ccc([N+](=O)[O-])c(N(CCCCCCC)N=O)c1 | Active | Active | Active |  |  |  |  |  |  | Activity [20]: 100% |
| 2.63% | 83 h | CCCCCCCCN(N=O)c1ccc([N+](=O)[O-])c(N(CCCCCCCC)N=O)c1 | Active | Active | Active |  |  |  |  |  |  | Activity [20]: 100% |
|  |  | CCCCCCCCCCNc1ccc([N+](=O)[O-])c(NCCCCCCCCCC)c1 |  |  |  | 84% | 89% | 88% | Non-toxic | 87.4% | 84% |  |
| 2.32% | 80 h | CCCCCCCCCN(N=O)c1cccc(N(CCCCCCCCC)N=O)c1[N+](=O)[O-] | Active |  |  |  |  |  |  |  |  | Activity [7]: 100% |
|  |  | CCCCCCCCCCNc1cccc(NCCCCCCCCCC)c1[N+](=O)[O-] |  |  |  | 65% | 76.8% | 70% | Toxic | 75.5% | 69% |  |
| 2.83% | 69 h | CCCCCCCCCN(N=O)c1ccc([N+](=O)[O-])c(N(CCCCCCCCC)N=O)c1 | Active | Active | Active |  |  |  |  |  |  | Activity [14]: 1.29%; Activity [25]: 100%; half-life [15]: 109 h; Activity [20]: 100% |
| 2.13% | 93 h | CCCCCCCCN(N=O)c1cccc(N(CCCCCCCC)N=O)c1[N+](=O)[O-] | Active | Active | Active |  |  |  |  |  |  | Activity [14]: 1.32%; half-life [15]: 123 h; Activity [16]: 100%; Activity [7]: 100% |
|  |  | CCCCCCCCNc1ccc([N+](=O)[O-])c(NCCCCCCCC)c1 |  |  |  | 85.4% | 84.6% | 87.2% | Non-toxic | 89.6% | 84% |  |
|  |  | CCCCCCNc1ccc([N+](=O)[O-])c(NCCCCCC)c1 |  |  |  | 87% | 85.1% | 84% | Non-toxic | 86.1% | 85.9% |  |
|  |  | CCCCCCNc1cccc(NCCCCCC)c1[N+](=O)[O-] |  |  |  | 81% | 82.2% | 84% | Non-toxic | 82% | 81% |  |
|  |  | CCCCCCCNc1cccc(NCCCCCCC)c1[N+](=O)[O-] |  |  |  | 80% | 81.6% | 82% | Non-toxic | 80% | 81% |  |
|  |  | CCCCCCCCNc1cccc(NCCCCCCCC)c1[N+](=O)[O-] |  |  |  | 82.8% | 86.2% | 82.9% | Non-toxic | 89.7% | 83.2% |  |
|  |  | CCCCCCCNc1ccc([N+](=O)[O-])c(NCCCCCCC)c1 |  |  |  | 85.6% | 88.3% | 87.6% | Non-toxic | 87% | 86% |  |
| 2.34% | 105 h | CCCCCCN(N=O)c1ccc([N+](=O)[O-])c(N(CCCCCC)N=O)c1 | Active | Active | Active |  |  |  |  |  |  | Activity [14]: 0.84%; Activity (HASMC [21]): 23%; Activity [25]: 100%; half-life [15]: 126 h; inhibition (HASMC [22]): Active; Activity (HASMC [23]): Active; Activity [20]: 100%; inhibition (HASMC [24]): Active |

Source: ChEMBL document CHEMBL2346638, “Secondary amines containing one aromatic nitro group: preparation, nitrosation, sustained nitric oxide release, and the synergistic effects of released nitric oxide and an arginase inhibitor on vascular smooth muscle cell proliferation” (Bioorg Med Chem, 2013)
